We go through 95 compounds from PubChem BioAssay AID504382 (The Scripps Research Institute Molecular Screening Center, 2011).

Molecules are shown by their SMILES. Out of some 2,500 compounds screened, about 460 (18%) were called active.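 The calls were made as follows: active = mean activation above a cutoff of low control average plus 3 SD from the earlier screen (cut at about 12% in these data); inactive = the rest.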 These entries were drawn from the full list.

The experiment can be described thus: IANBD-channel fluorescence artefacts in buffer – biochemical, artefact control for cardiac RTF calcium sensitizer project, confirmation (AID 504382). The settings on record: IANBD fluorescence interference counterscreen, EC20 Ca2+, at 7.2 µM, hits give high values, scaled: EC20 calcium 0, EC100 calcium 100. In short, it runs like this: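 Also added: EC20 calcium, 0.472 mM; dosing: single nominal 7.2 µM compound dose, 0.7% DMSO final; timing: 15 min, 25 °C; detection: fluorescence intensity, excitation 480 nm, emission 540 nm; replicates: each compound tested in triplicate wells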
For orientation: The purpose of a counterscreen is to sort out artefacts and off-target activity.
For `CCCCC1OC23CCCCC2C(C#N)(C(=N)O3)C1(C#N)C#N` (stereo not given), the fluorescence artifact activation is -0.04% (inactive).

With `CCc1ccccc1NC(=S)NCc1cccn1C`, the fluorescence artifact activation is -0.01% (inactive).

With `CC[n+]1c(/C=C/N(C)c2ccccc2)oc2ccccc21`, the fluorescence artifact activation is -0.02% (inactive).

Regarding `O=C(Cc1cccs1)N1CCN(S(=O)(=O)c2cc(Cl)ccc2Cl)CC1`, the fluorescence artifact activation is 1.88% (inactive).

For `C/C(=N\NC(=O)c1cc2c(s1)CCC(C)C2)c1ccc[nH]1` (stereo not given), the fluorescence artifact activation was 0.04% (inactive).

Take `Cc1ccccc1NC(=O)c1nnn(-c2ccc3c(c2)OCCO3)c1N`: the fluorescence artifact activation is 0.09% (inactive).

For the compound `COc1cc(/C=N/NC(=O)c2cc(-c3ccccc3Cl)nc3ccccc23)cc(OC)c1O`, the fluorescence artifact activation is 8.56% (inactive).

Regarding `O=C(Nc1ccccc1-c1ccccc1)c1ccc(Cl)c([N+](=O)[O-])c1`, the fluorescence artifact activation was 8.22% (inactive).

For the compound `COc1ccccc1NC(=O)COC(=O)c1cnc(C)cn1`, the fluorescence artifact activation is 14.7% (active).

`CCOC(=O)c1c(NCC(C)C)c2ccccc2[nH]c1=O`: the fluorescence artifact activation was 39.3% (active).

Regarding `Cc1ccc(-c2nc(C)sc2CC(=O)O)cc1`, the fluorescence artifact activation is 14.7% (active).

Take `COc1ccc(NC(=O)CNS(=O)(=O)c2cccs2)cc1`: the fluorescence artifact activation was -0.02% (inactive).

As for `COc1cc(NC(=O)[C@@H]2CCCN2S(=O)(=O)c2cccc3cccnc23)cc(OC)c1OC`, the fluorescence artifact activation was 0.18% (inactive).

Turning to `CCN(CC)c1ccc(/C=C(\C#N)C(N)=S)cc1`, the fluorescence artifact activation was 16.2% (active).

As to `O=C(O)c1cc(NCc2ccc(F)cc2)ccc1N1CCOCC1`, the fluorescence artifact activation was 18.7% (active).

`COCCN1C(=O)N[C@@H](c2cccc(C(F)(F)F)c2)C(C(=O)OC)=C1C`: the fluorescence artifact activation is 13.5% (active).

With `CCCCOC(=O)Cn1c2ccc(OC)cc2c2nc3ccccc3nc21`, the fluorescence artifact activation was 0.92% (inactive).

For the compound `CCOC(=O)Cn1nc2sc3ccccc3n2c(=O)c1=O`, the fluorescence artifact activation was -0.05% (inactive).

For the compound `COc1cc2c(cc1OC)CN(Cc1cc(=O)oc3cc(C)c(C)cc13)CC2`, the fluorescence artifact activation was -0.02% (inactive).

Take `C=CCNC(=S)NNC(=O)c1ccc(OCC(C)C)cc1`: the fluorescence artifact activation is 0.28% (inactive).

As for `COc1ccc(OC)c(/C=N/N=C(\N)c2nonc2N)c1`, the fluorescence artifact activation is 9.14% (inactive).

As to `Cc1cc(/C=C2\SC(=S)N(C)C2=O)c(C)n1-c1ccccc1O`, the fluorescence artifact activation was 3.34% (inactive).

For `Cn1c(=O)cc(SCC(=O)NCC2COc3ccccc3O2)c2ccccc21` (stereo not given), the fluorescence artifact activation is 0.03% (inactive).

Take `CC(=O)Nc1ccc(S(=O)(=O)N2CCN3CCCC3C2)cc1` (stereo not given): the fluorescence artifact activation was -0.04% (inactive).

`CCOC(=O)C1=C(C)N=c2s/c(=C\c3ccc(OCC(=O)O)cc3)c(=O)n2C1c1ccc(Cl)cc1` (stereo not given): the fluorescence artifact activation is 0.05% (inactive).

As for `CCOc1cccc2c1OC(c1cc(OC)c(OC)c(OC)c1)N1N=C(c3ccc(C)o3)CC21` (stereo not given), the fluorescence artifact activation was 0.15% (inactive).

In the case of `Cc1cccc(NC(=O)CN2C(=O)N/C(=C/c3ccc(C)s3)C2=O)c1`, the fluorescence artifact activation was 0.09% (inactive).

Regarding `COc1ccc(OC)c(NC(=O)c2cc(S(=O)(=O)N(C)C)ccc2N2CCCC2)c1`, the fluorescence artifact activation was 0.05% (inactive).

For `Cc1ccc(N=Nc2c(O)n(CN3CCOCC3)c3ccccc23)cc1`, the fluorescence artifact activation is 4.5% (inactive).

`CCCNC(=O)c1ccc(N2CCC3(CC2)CC(c2cccc(Br)c2)=NO3)c(NC(=O)c2cccc(C)c2)c1`: the fluorescence artifact activation was 3.63% (inactive).

With `O=C(O)c1cccc(-c2ccc(/C=N/Nc3ccc([N+](=O)[O-])cc3)o2)c1`, the fluorescence artifact activation is 1.4% (inactive).

Consider `CCC(=O)N1CCN(c2nc(C)nc3sc(C)c(C)c23)CC1`, for which the fluorescence artifact activation is 0.08% (inactive).

Turning to `COCCn1c(SCC(=O)Nc2ccc(NC(=O)c3ccco3)c(OC)c2)nc2ccccc2c1=O`, the fluorescence artifact activation is 1.13% (inactive).

For `O=C(NCc1csc2ccccc12)Nc1cc(Cl)cc(Cl)c1`, the fluorescence artifact activation was 0.06% (inactive).

As to `Oc1[nH]c2ccccc2c1N=Nc1ccc(F)cc1`, the fluorescence artifact activation was 34.1% (active).

As for `CCN(CC)c1ccc2c(c1)oc(=O)c1c(Cl)cc(=O)oc12`, the fluorescence artifact activation is 21.4% (active).

Consider `COc1cccc(CN2CCNC(=O)C2CC(=O)N(C)Cc2cnccn2)c1OC` (stereo not given), for which the fluorescence artifact activation was 0.09% (inactive).

Consider `COc1cc(OC)cc(-c2c(-c3cccs3)c3cc(-c4ccc(SC)cc4)ccc3n2C)c1`, for which the fluorescence artifact activation was 5.67% (inactive).

For the compound `CNC(=O)N(O)C1N(C)C(=O)N(CC(=O)OC)C1(C)C` (stereo not given), the fluorescence artifact activation is 12.4% (active).

For the compound `CC1=CC=CN2CC(O)CN=C12` (stereo not given), the fluorescence artifact activation is 3.77% (inactive).

On to `COc1ccc(-c2csc(N3CCN(c4cc5c(cc4Cl)nc(-c4ccncc4)n5CCOCCO)CC3)n2)cc1`, for which the fluorescence artifact activation was -0.09% (inactive).

As to `CCOc1ccc(C(=O)NCC(=O)N2CCC3CCCCC3C2)cc1OCC` (stereo not given), the fluorescence artifact activation was 59.4% (active).

`CC(OC(=O)/C(C#N)=C/c1ccc(N(C)C)cc1)C(=O)N(C)Cc1ccccc1` (stereo not given): the fluorescence artifact activation is 4.84% (inactive).

As for `CCNC(=S)N/N=C/c1sc(N2CCCCC2)nc1-c1cccs1`, the fluorescence artifact activation was 0.09% (inactive).

As for `O=C(N/N=C/c1ccccc1OC(=O)c1ccc2c(c1)OCO2)c1cccc(F)c1`, the fluorescence artifact activation was 17.8% (active).

On to `COCc1cc(C)n(CC(=O)Nc2ccccc2C(=O)OC)c(=O)c1C#N`, for which the fluorescence artifact activation was 5.24% (inactive).

For the compound `CC1(OC(=O)CCc2ccccc2)C(=O)C=C2C=C(c3ccc(C#N)cc3)N(C3CCCC3)C=C2C1=O` (stereo not given), the fluorescence artifact activation is -0.06% (inactive).

As for `Cc1cc(S(=O)(=O)N2CCCC(C(=O)Nc3ccc(C(=O)O)cc3)C2)ccc1Cl` (stereo not given), the fluorescence artifact activation was 1.39% (inactive).

For the compound `C#CCOCCOCCOCCNc1nc(N2CCN(C(=O)Cn3cc(CCCCN)nn3)CC2)nc(N2CCN(C(=O)Cn3cc(CC(C)O)nn3)CC2)n1` (stereo not given), the fluorescence artifact activation was -0.09% (inactive).

On to `O=C(O)CCNc1cc(N2CCN(C(=O)c3ccco3)CC2)c2noc3c2c1C(=O)c1ccccc1-3`, for which the fluorescence artifact activation was -0.01% (inactive).

Regarding `O=c1ccc2cc3c4c(c2o1)CCCN4CCC3`, the fluorescence artifact activation is 9.87% (inactive).

Take `Cc1c(N=C2N=C(NC(=O)Nc3ccc(Cl)cc3)c3ccccc32)c(=O)n(-c2ccccc2)n1C`: the fluorescence artifact activation is 20.3% (active).

On to `CCOC(=O)c1cccc(NC(=O)CSc2nc(N)cc(N)n2)c1`, for which the fluorescence artifact activation was -0.04% (inactive).

Consider `Cc1ccc(CNc2cccnc2)cc1`, for which the fluorescence artifact activation is 0.43% (inactive).

Take `CC1CCN(c2ccc3c(c2)S(=O)(=O)c2cccc(C(=O)NCc4cccc(F)c4)c2C3=O)CC1`: the fluorescence artifact activation is 0.09% (inactive).

As for `CCCCn1c(=O)[nH]c2nc3cc(N)ccc3nc2c1=O`, the fluorescence artifact activation is 0.06% (inactive).

Take `CC(C)CN1CCN(Cc2cccn2-c2ccc(Cl)cn2)CC1CCO` (stereo not given): the fluorescence artifact activation was 26.8% (active).

For `COc1ccccc1C(=O)n1nc(-c2ccccc2)nc1N`, the fluorescence artifact activation was -0.09% (inactive).

On to `O=C(NC(=S)NCCN1CCOCC1)c1ccc(F)cc1`, for which the fluorescence artifact activation is 21.2% (active).

As for `COc1cccc(C2CC(c3ccccc3)n3ncnc3N2)c1` (stereo not given), the fluorescence artifact activation was 7.41% (inactive).

Take `CC1=Nc2ccccc2/C1=C\c1nc(-c2ccc(F)cc2)oc1O`: the fluorescence artifact activation is 0.71% (inactive).

With `O=C1c2ccccc2-c2onc3c(N4CCN(CCO)CC4)cc(N4CCN(C(=O)c5ccco5)CC4)c1c23`, the fluorescence artifact activation was 0.06% (inactive).

On to `CC1(C)C2CCC(C2)C1(C)N=C1OC(CCl)CS1` (stereo not given), for which the fluorescence artifact activation is 1.52% (inactive).

On to `N#Cc1c(-c2ccccc2F)cc(C2CC2)nc1SCC(=O)c1cccs1`, for which the fluorescence artifact activation is 0.28% (inactive).

Take `CCc1ccc(C2C(C#N)=C(N)SC(N)=C2C#N)s1`: the fluorescence artifact activation was 0.05% (inactive).

On to `CC(=O)c1cc(NC(=O)c2ccccc2)c(=O)oc1/C=C/N(C)C`, for which the fluorescence artifact activation is 0.09% (inactive).

For `CC(C)(C)c1cc[n+](-c2[nH]c(=O)sc2/C=N/NC([S-])=Nc2ccccc2)cc1`, the fluorescence artifact activation was 1.92% (inactive).

Regarding `O=c1c2ccccc2nc(SCc2nc(-c3ccccc3)no2)n1-c1ccc(F)cc1`, the fluorescence artifact activation is 0.14% (inactive).

For the compound `C=C1CCN([C@@H](Cc2ccccc2)C(=O)O)S(=O)(=O)c2ccccc21`, the fluorescence artifact activation was 4.75% (inactive).

In the case of `CCN(CC(=O)Nc1ccccc1C(F)(F)F)C(=O)c1ccc(-n2nc(C)c(CCC(=O)OC)c2C)cc1`, the fluorescence artifact activation is 8.41% (inactive).

`CC(=O)/C(C=Nc1noc(C)c1Br)=C(\C)O`: the fluorescence artifact activation was 11.4% (inactive).

Regarding `Cn1nnnc1SCCOc1ccc(C#N)cc1`, the fluorescence artifact activation is -0.03% (inactive).

`Cn1c(/C(C#N)=C(\O)CN2CCN(Cc3ccccc3)CC2)nc2ccccc21`: the fluorescence artifact activation was -0.07% (inactive).

As for `COC(=O)c1ccc(NC(=O)c2cccc(OC)c2)cc1`, the fluorescence artifact activation is 0.1% (inactive).

With `Cc1ccccc1OCCC(=O)Nc1cc(S(=O)(=O)N2CCCCC2)ccc1N1CCN(C)CC1`, the fluorescence artifact activation is 4.83% (inactive).

As for `CCCN(CCC)C(=O)C1c2ccccc2Oc2ccccc21`, the fluorescence artifact activation was 3.9% (inactive).

For `Cc1ccc(/C=C2/NC(=O)N(Cc3ccccc3F)C2=O)s1`, the fluorescence artifact activation was 0.1% (inactive).

Take `Cc1ccccc1Cn1cccc1/C=C1/C(=N)N2C=CSC2=NC1=O`: the fluorescence artifact activation was 0.51% (inactive).

For `Cc1ccc(NC(=O)c2cc(S(=O)(=O)N3CCCCC3)ccc2N2CCOCC2)cc1S(=O)(=O)N(C)C`, the fluorescence artifact activation was 0.83% (inactive).

With `CCOc1cc(C2C3=C(CCCC3=O)N(C)C3=C2C(=O)CCC3)cc(Cl)c1O`, the fluorescence artifact activation is -0.02% (inactive).

With `CC(Sc1nnc(NCc2ccccc2)s1)C(=O)Nc1ccc2c(c1)C(=O)c1ccccc1C2=O` (stereo not given), the fluorescence artifact activation was 49% (active).

Turning to `CC1=NN(C(=O)c2ccccc2-n2cccc2)C(O)(C(F)(F)F)C1` (stereo not given), the fluorescence artifact activation was 0.1% (inactive).

On to `O=C(Cn1c(=O)oc2cc(S(=O)(=O)N3CCCC3)ccc21)N1CCc2ccccc2C1`, for which the fluorescence artifact activation was 0.09% (inactive).

Take `CN1CCc2c(sc3c2C(=O)NC(c2ccccn2)N3)C1` (stereo not given): the fluorescence artifact activation was 0.36% (inactive).

Regarding `CCN(CC)c1ccc2c(c1)OC(N)=C(C#N)C2c1cccnc1` (stereo not given), the fluorescence artifact activation was 2.43% (inactive).

Take `CCOc1ccc(-n2c(SCC(=O)Nc3ccc(OC)cc3OC)nc3c(c2=O)SCC3)cc1`: the fluorescence artifact activation was 0.76% (inactive).

`Cc1cc(C)n(-c2nc3ccccc3nc2Nc2ccc3[nH]c(=O)[nH]c3c2)n1`: the fluorescence artifact activation is 4.66% (inactive).

On to `O=C(Cn1c2[n+](c3ccc(C(F)(F)F)cc31)CCCCC2)Nc1ccccc1`, for which the fluorescence artifact activation was 0.33% (inactive).

In the case of `COc1ccc(N2CCN(c3ccc([N+](=O)[O-])cc3Cl)CC2)cc1`, the fluorescence artifact activation was 18.2% (active).

`O=C(NCCOc1ccccc1Cl)C(=O)Nc1ccccc1`: the fluorescence artifact activation is 0.07% (inactive).

Take `COc1ccccc1Nc1nc(N2CCOCC2)nc(N2CCOCC2)n1`: the fluorescence artifact activation is 0% (inactive).

As to `Cc1cc(=O)n2nc(N3CCCC3C(=O)Nc3ccc(C(C)C)cc3)sc2n1` (stereo not given), the fluorescence artifact activation was 166% (active).

Turning to `COc1cccc(CNC(=O)CN(C)S(=O)(=O)c2cnc[nH]2)c1`, the fluorescence artifact activation is 41.4% (active).

On to `Cc1ccc(N=C2NC(=O)/C(=C/c3cccnc3)S2)cc1C`, for which the fluorescence artifact activation is 0.55% (inactive).

In the case of `Cc1ccc(C)c(C(=O)CSc2n[nH]c(C(C)C)n2)c1`, the fluorescence artifact activation was 18.7% (active).
